Measurements: ChEMBL document CHEMBL4196059, “Design, synthesis, and biological evaluation of stable β6.3-Helices: Discovery of non-hemolytic antibacterial peptides” (Eur J Med Chem, 2018)
≈ marks a conversion by molar mass, not a printed value. Residues, ends and D or L forms follow the SMILES beside them.

Assays:
[1] = Hemolytic activity against human RBC at 50 uM after 1 hr by Drabkin's assay relative to control; type: ADME, cell-based, Erythrocyte; details: human red blood cells (erythrocytes), read-out: Activity
[2] = Hemolytic activity against human RBC at 25 uM after 1 hr by Drabkin's assay relative to control; type: ADME, cell-based, Erythrocyte; details: human red blood cells (erythrocytes), read-out: Activity
[3] = Hemolytic activity against human RBC at 12.5 uM after 1 hr by Drabkin's assay relative to control; type: ADME, cell-based, Erythrocyte; details: human red blood cells (erythrocytes), read-out: Activity
[4] = Hemolytic activity against human RBC at 6.25 uM after 1 hr by Drabkin's assay relative to control; type: ADME, cell-based, Erythrocyte; details: human red blood cells (erythrocytes), read-out: Activity
[5] = Hemolytic activity against human RBC at 3.125 uM after 1 hr by Drabkin's assay relative to control; type: ADME, cell-based, Erythrocyte; details: human red blood cells (erythrocytes), read-out: Activity
[6] = Hemolytic activity against human RBC at 1.56 uM after 1 hr by Drabkin's assay relative to control; type: ADME, cell-based, Erythrocyte; details: human red blood cells (erythrocytes), read-out: Activity
[7] = Hemolytic activity against human RBC at 0.78 uM after 1 hr by Drabkin's assay relative to control; type: ADME, cell-based, Erythrocyte; details: human red blood cells (erythrocytes), read-out: Activity
[8] = Hemolytic activity against human RBC at 0.39 uM after 1 hr by Drabkin's assay relative to control; type: ADME, cell-based, Erythrocyte; details: human red blood cells (erythrocytes), read-out: Activity
[9] = Hemolytic activity against human RBC; type: ADME, cell-based, Erythrocyte; details: human red blood cells (erythrocytes)
Erythrocyte = assay: Hemolytic activity against human RBC after 1 hr by Drabkin's assay; type: ADME, cell-based
Staphylococcus aureus [10] = assay: Growth inhibition of methicillin-resistant Staphylococcus aureus ATCC 43300 at 32 ug/ml after 18 hrs; type: functional; details: ATCC 43300, 18 h, read-out: GI
Procedure, shortened: (§1)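 Mid-log cultures in cation-adjusted Mueller Hinton broth were added at 5×10^5 CFU/mL to wells at a final compound concentration of 32 μg/mL. Plates stood at 37 °C for 18 h. Growth was read by OD600, and % inhibition was computed against media-only and untreated-bacteria controls.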

Escherichia coli [11] = assay: Growth inhibition of Escherichia coli ATCC 25922 at 32 ug/ml after 18 hrs; type: functional; details: ATCC 25922, 18 h, read-out: GI
Procedure, shortened: (§2)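 Mid-log cultures were prepared as above and seeded at 5×10^5 CFU/mL with compound at a final 32 μg/mL, then held static at 37 °C for 18 h. Growth was read as OD600. Percent inhibition was calculated against media-only and bacteria-only controls on the same plate.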

Klebsiella pneumoniae [12] = assay: Growth inhibition of multidrug-resistant Klebsiella pneumoniae ATCC 700603 at 32 ug/ml after 18 hrs; type: functional; details: ATCC 700603, 18 h, read-out: GI; procedure, shortened: as §1
Pseudomonas aeruginosa = assay: Growth inhibition of Pseudomonas aeruginosa ATCC 27853 at 32 ug/ml after 18 hrs; type: functional; details: ATCC 27853, 18 h, read-out: GI; procedure, shortened: as §2
Acinetobacter baumannii [13] = assay: Growth inhibition of Acinetobacter baumannii ATCC 19606 at 32 ug/ml after 18 hrs; type: functional; details: ATCC 19606 = CIP 70.34 = JCM 6841, 18 h, read-out: GI; procedure, shortened: as §2
Escherichia coli [14] = assay: Antibacterial activity against Escherichia coli ATCC 25922 after 18 hrs by non-binding surface 96-well plate-based method; type: functional; details: ATCC 25922, 18 h
Procedure, shortened: (§3)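 Cultured in cation-adjusted Mueller Hinton broth at 37 °C for 12 h, diluted 40-fold and grown 1.5–3 h to mid-log. Seeded at 5×10^5 CFU/mL over a 12-point dose response in non-binding surface and polystyrene 96-well plates, duplicates (n=2). Incubated static at 37 °C for 18 h. MIC read from OD600 light scattering; colistin and vancomycin as standards.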

Escherichia coli [15] = assay: Antibacterial activity against Escherichia coli ATCC 25922 after 18 hrs by polystyrene 96-well plate-based method; type: functional; details: ATCC 25922, 18 h
Procedure, shortened: (§4)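 Strains grown in cation-adjusted Mueller Hinton broth at 37 °C for 12 h, diluted 40-fold and regrown 1.5–3 h to mid-log. Inoculum was 5×10^5 CFU/mL in 12-point dose response, in non-binding surface or polystyrene plates, in duplicate. Plates stood at 37 °C for 18 h. MIC was read by OD600.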

Klebsiella pneumoniae [16] = assay: Antibacterial activity against multidrug-resistant Klebsiella pneumoniae ATCC 700603 after 18 hrs by non-binding surface 96-well plate-based method; type: functional; details: ATCC 700603, 18 h; procedure, shortened: as §4
Klebsiella pneumoniae [17] = assay: Antibacterial activity against multidrug-resistant Klebsiella pneumoniae ATCC 700603 after 18 hrs by polystyrene 96-well plate-based method; type: functional; details: ATCC 700603, 18 h; procedure, shortened: as §4
Acinetobacter baumannii [18] = assay: Antibacterial activity against Acinetobacter baumannii ATCC 19606 after 18 hrs by non-binding surface 96-well plate-based method; type: functional; details: ATCC 19606 = CIP 70.34 = JCM 6841, 18 h; procedure, shortened: as §4
Acinetobacter baumannii [19] = assay: Antibacterial activity against Acinetobacter baumannii ATCC 19606 after 18 hrs by polystyrene 96-well plate-based method; type: functional; details: ATCC 19606 = CIP 70.34 = JCM 6841, 18 h; procedure, shortened: as §3
Staphylococcus aureus [20] = assay: Antibacterial activity against methicillin-resistant Staphylococcus aureus ATCC 43300 after 18 hrs by non-binding surface 96-well plate-based method; type: functional; details: ATCC 43300, 18 h; procedure, shortened: as §4
Staphylococcus aureus [21] = assay: Antibacterial activity against methicillin-resistant Staphylococcus aureus ATCC 43300 after 18 hrs by polystyrene 96-well plate-based method; type: functional; details: ATCC 43300, 18 h; procedure, shortened: as §4
Cryptococcus neoformans = assay: Growth inhibition of Cryptococcus neoformans H99 ATCC 208821 at 32 ug/ml after 24 hrs by resazurin dye-based microspectrophotometric assay; type: functional; details: var. grubii H99 ATCC 208821, 24 h, read-out: GI
Procedure, shortened: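 Yeasts were grown 3 days on YPD agar at 30 °C, suspended from five colonies and diluted in YNB broth to a final 2.5×10^3 CFU/mL. Compound at a final 32 μg/mL; incubated 24 h at 35 °C without shaking. C. albicans was read at OD530. C. neoformans was read as OD600–570 after resazurin (0.001% final) and a further 2 h at 35 °C. Fluconazole was the standard.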

Lipid bilayer = assay: Induction of pore formation in POPC vesicles at 20 uM after 3 hrs by carboxyfluorescein dye leakage assay; details: in the assay text read “after 3 mins” for “after 3 hrs”
Procedure, shortened: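 POPC or DOPC liposomes were hydrated in 10 mM HEPES, 100 mM KCl, pH 7.4, containing 50 mM carboxyfluorescein. Size was checked by dynamic light scattering, and vesicles were used at 2.2×10^10 per mL. Peptide at 20 μM was equilibrated with vesicles for 3 min, and dye leakage was measured.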

Candida albicans = assay: Growth inhibition of Candida albicans ATCC 90028 at 32 ug/ml after 24 hrs by OD530 light-scattering microspectrophotometric method; details: ATCC 90028, 24 h, read-out: GI

Structure (SMILES): CC(C)C[C@@H](NC(=O)[C@H](C)NC(=O)CNC(=O)[C@@H](NC=O)C(C)C)C(=O)N[C@@H](C)C(=O)N[C@@H](C(=O)N[C@H](C(=O)N[C@@H](C(=O)N[C@@H](Cc1c[nH]c2ccccc12)C(=O)N[C@H](CC(C)C)C(=O)N[C@@H](Cc1c[nH]c2ccccc12)C(=O)N[C@H](CC(C)C)C(=O)N[C@@H](Cc1c[nH]c2ccccc12)C(=O)N[C@H](CC(C)C)C(=O)N[C@@H](Cc1c[nH]c2ccccc12)C(=O)NCCO)C(C)C)C(C)C)C(C)C (HELM PEPTIDE1{[O=C[*:2]].V.G.A.[dL].A.[dV].V.[dV].W.[dL].W.[dL].W.[dL].W.[OCCN[*:1]]}$$$$V2.0)
- hemolysis at 1 h, 50 µM [1]: 48.5%
- hemolysis at 1 h, 25 µM [2]: 52.8%
- hemolysis at 1 h, 12.5 µM [3]: 66.1%
- hemolysis at 1 h, 6.25 µM [4]: 87.2%
- hemolysis at 1 h, 3.125 µM [5]: 84.7%
- hemolysis at 1 h, 1.56 µM [6]: 74.8%
- hemolysis at 1 h, 0.78 µM [7]: 59.4%
- hemolysis at 1 h, 0.39 µM [8]: 5.43%
- HC50 [9]: 5 µM
- Activity (Erythrocyte): Dose-dependent effect
- inhibition of growth at 32 µg/mL (Staphylococcus aureus [10]): 24.9%
- inhibition of growth at 32 µg/mL (Escherichia coli [11]): 11.1%
- inhibition of growth at 32 µg/mL (Klebsiella pneumoniae [12]): 11.2%
- inhibition of growth at 32 µg/mL (Pseudomonas aeruginosa): -6.36%
- inhibition of growth at 32 µg/mL (Acinetobacter baumannii [13]): 6.51%
- MIC (Escherichia coli [14]): > 50 µg/mL
- MIC (Escherichia coli [15]): > 50 µg/mL
- MIC (Klebsiella pneumoniae [16]): > 50 µg/mL
- MIC (Klebsiella pneumoniae [17]): > 50 µg/mL
- MIC (Acinetobacter baumannii [18]): > 50 µg/mL
- MIC (Acinetobacter baumannii [19]): > 50 µg/mL
- MIC (Staphylococcus aureus [20]): > 50 µg/mL
- MIC (Staphylococcus aureus [21]): 25 to 50 µg/mL (≈ 13.3 to 26.6 µM)
- inhibition of growth at 32 µg/mL (Cryptococcus neoformans): -0.81%
- Activity (Lipid bilayer): 100%
- inhibition of growth at 32 µg/mL (Candida albicans): 8.67%
